Active and inactive are the calls of the source. The calls are words filed in the database; no cut-off is given here. Peptide text beside a SMILES is read from it.
Legend:
[1] = test system: EPC; assay: Cytoprotective activity in human EPC assessed as decrease in H2O2-induced ROS production after 2 hrs by DCF-DA flow cytometry assay; format: functional
Method in brief: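 Human EPCs from peripheral blood mononuclear cells, cultured 21 days on collagen I in EGM-2. ROS measured by flow cytometry using DCF-DA (0.5 μM final) after 2 h of treatment. H₂O₂ 150 μM as positive control.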

[2] = test system: Rattus norvegicus; assay: Antidiabetic activity in neonatal Sprague-Dawley rat assessed as inhibition of STZ-induced decrease in plasma insulin level at 100 nmol/kg, […] post STZ-challenge measured after 70 days by RIA by relative to control; format: functional, organism-based
[3] = test system: EPC; assay: Cytoprotective activity in human EPC assessed as decrease in H2O2-induced senescence associated beta-galactosidase positive cells at 10 uM after 24 hrs; format: functional
Method in brief: (§1)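 EPCs given test peptides (1 μM or 10 μM) with or without H₂O₂ for 24 h. Cells then fixed in 2% paraformaldehyde for 3 min and stained 24 h at 37 °C with X-gal solution. SA-β-gal-positive cells counted out of 100 at 20× by three investigators.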

[4] = test system: Rattus norvegicus; assay: Antidiabetic activity in neonatal Sprague-Dawley rat assessed as decrease in STZ-induced plasma glucose level at 100 nmol/kg, sc administered from day 2 to day 9 post STZ-challenge measured after 70 days by colorimetry by relative to control; format: functional, organism-based
Method in brief: (§2)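 Neonatal rats given STZ 100 mg/kg ip in citrate buffer (pH 4.5) on day 1 of birth, then peptide 30 or 100 nmol/kg sc twice daily, days 2–8. Controls received citrate buffer. Killed at day 70. Glucose measured colorimetrically in nonfasted plasma. Plasma and pancreatic (80 mg) insulin measured by RIA. n = 11–21 per group.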

[5] = test system: Rattus norvegicus; assay: Antidiabetic activity in neonatal Sprague-Dawley rat assessed as decrease in STZ-induced plasma glucose level at 30 nmol/kg, sc administered from day 2 to day 9 post STZ-challenge measured after 70 days by colorimetry relative to control; format: functional, organism-based; method in brief: as §2
[6] = test system: HIT-T15; assay: Cytoprotective activity in hamster HIT-T15 cells assessed as inhibition of IFN-gamma/TNFalpha/IL1beta-induced cell death at 1 to 100 nM after 24 hrs by MTT assay relative to control; format: functional, cell-based; conditions: Mesocricetus auratus
Method in brief: (§3)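 HIT-T15 cells (5×10^3/well) serum-starved 24 h, then 24 h serum-free with IFN-γ 100 ng/mL, TNF-α 200 ng/mL, IL-1β 10 ng/mL plus peptide (1–100 nM). MTT 1 mg/mL ~1 h, formazan dissolved in DMSO, A570. Reported as percent of cytokine control. Mean ± SE of ≥3 experiments in quadruplicate.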

[7] = test system: HIT-T15; assay: Antiapoptotic activity in hamster HIT-T15 cells assessed as reduction in IFN-gamma/TNFalpha/IL1beta-induced apoptosis at 100 nM after 24 hrs by Hoechst staining relative to control; format: functional, cell-based; conditions: Mesocricetus auratus
Method in brief: (§4)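 HIT-T15 cells serum-starved 24 h, then 24 h in serum-free medium with IFN-γ 100 ng/mL, TNF-α 200 ng/mL, IL-1β 10 ng/mL plus peptide. Cells pooled with floating cells, formaldehyde-fixed, ethanol-stored, stained with 10 μg/mL Hoechst 33258. Condensed/fragmented nuclei counted, 500 nuclei in duplicate, n = 3. Reported as percent apoptotic cells.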

[8] = molecular target: Ras-related C3 botulinum toxin substrate 1 (Homo sapiens) (UniProt P63000); assay: Inhibition of Rac1 activation
[9] = test system: HIT-T15; assay: Cytoprotective activity in hamster HIT-T15 cells assessed as inhibition of serum starvation-induced cell death after 24 hrs by MTT assay relative to control; format: functional, cell-based; conditions: Mesocricetus auratus
Method in brief: (§5)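 Viability by MTT in HIT-T15 cells seeded at 5×10^3/well, serum-starved 24 h, then 24 h more in serum-free medium with peptide (1–100 nM). MTT 1 mg/mL ~1 h, DMSO solubilization, absorbance 570 nm. Expressed as percent of serum-free control. Mean ± SE, ≥3 experiments in quadruplicate.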

[10] = test system: Rattus norvegicus; assay: Antidiabetic activity in neonatal Sprague-Dawley rat assessed as inhibition of STZ-induced mortality at 100 nmol/kg, sc administered on day 2 post STZ-challenge measured on day 9 (reference value: 52%); format: functional; parameters: scale not given: the % may be the effect or the level left
[11] = test system: HIT-T15; assay: Cytoprotective activity in hamster HIT-T15 cells assessed as inhibition of serum starvation-induced cell death at 1 to 100 nM after 24 hrs by MTT assay relative to control; format: functional, cell-based; conditions: Mesocricetus auratus; method in brief: as §5
[12] = test system: Rattus norvegicus; assay: Antidiabetic activity in neonatal Sprague-Dawley rat assessed as inhibition of STZ-induced mortality at 30 nmol/kg, sc administered on day 2 post STZ-challenge measured on day 9 (reference value: 52%); format: functional; parameters: scale not given: the % may be the effect or the level left
[13] = test system: HIT-T15; assay: Antiapoptotic activity in hamster HIT-T15 cells assessed as reduction in IFN-gamma/TNFalpha/IL1beta-induced apoptosis at 1 nM after 24 hrs by Hoechst staining relative to control; format: functional, cell-based; conditions: Mesocricetus auratus; method in brief: as §4
[14] = test system: Rattus norvegicus; assay: Antidiabetic activity in neonatal Sprague-Dawley rat assessed as inhibition of STZ-induced decrease in plasma insulin level at 30 nmol/kg, sc administered from day 2 to day 9 post STZ-challenge measured after 70 days by RIA relative to control; format: functional, organism-based; method in brief: as §2
[15] = test system: HIT-T15; assay: Antiapoptotic activity in hamster HIT-T15 cells assessed as reduction in IFN-gamma/TNFalpha/IL1beta-induced apoptosis at 10 nM after 24 hrs by Hoechst staining relative to control; format: functional, cell-based; conditions: Mesocricetus auratus; method in brief: as §4
[16] = test system: Pancreatic islet; assay: Cytoprotective activity in human pancreatic islet cells assessed as inhibition of IFN-gamma/TNFalpha/IL1beta-induced cell death at 10 to 100 nM after 72 hrs by MTT assay relative to control; format: functional
Method in brief: (§6)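 Human donor islets (>70% purity, 25/well) held 72 h in serum-free medium with peptide, alone or with IFN-γ/TNF-α/IL-1β at 5 ng/mL each. Viability by MTT (1 mg/mL ~1 h, DMSO, 570 nm). Mean ± SE of ≥3 experiments in quadruplicate.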

[17] = test system: Pancreatic islet; assay: Cytoprotective activity in human pancreatic islet cells assessed as inhibition of serum starvation-induced cell death at 10 to 100 nM after 72 hrs by MTT assay relative to control; format: functional; method in brief: as §6
[18] = test system: HIT-T15; assay: Cytoprotective activity in hamster HIT-T15 cells assessed as inhibition of IFN-gamma/TNFalpha/IL1beta-induced cell death after 24 hrs by MTT assay relative to control; format: functional, cell-based; conditions: Mesocricetus auratus; method in brief: as §3
[19] = test system: Rattus norvegicus; assay: Antidiabetic activity in neonatal Sprague-Dawley rat assessed as inhibition of STZ-induced decrease in pancreatic insulin level at 100 nmol/kg, sc administered from day 2 to day 9 post STZ-challenge measured after 70 days by RIA by relative to control; format: functional, organism-based; method in brief: as §2
[20] = test system: Rattus norvegicus; assay: Antidiabetic activity in neonatal Sprague-Dawley rat assessed as inhibition of STZ-induced decrease in pancreatic insulin level at 30 nmol/kg, […] measured after 70 days by RIA relative to control; format: functional, organism-based
[21] = test system: Pancreatic islet; assay: Cytoprotective activity in human pancreatic islet cells assessed as inhibition of IFN-gamma/TNFalpha/IL1beta-induced cell death at 1 nM after 24 hrs by MTT assay relative to control; format: functional
Method in brief: (§7)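 Human donor islets (purity >70%, 25/well) serum-starved 24 h, then 24 h serum-free with peptide (1–100 nM), alone or with IFN-γ 100 ng/mL, TNF-α 200 ng/mL, IL-1β 10 ng/mL. MTT 1 mg/mL ~1 h, DMSO, A570. Percent of serum-free or cytokine control. ≥3 experiments in quadruplicate.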

[22] = test system: EPC; assay: Cytoprotective activity in human EPC assessed as decrease in H2O2-induced senescence associated beta-galactosidase positive cells at 1 uM after 24 hrs; format: functional; method in brief: as §1
[23] = test system: Pancreatic islet; assay: Cytoprotective activity in human pancreatic islet cells assessed as inhibition of serum starvation-induced cell death at 1 nM after 24 hrs by MTT assay relative to control; format: functional; method in brief: as §7
[24] = test system: Pancreatic islet; assay: Cytoprotective activity in human pancreatic islet cells assessed as inhibition of serum starvation-induced cell death at 10 nM after 24 hrs by MTT assay relative to control; format: functional; method in brief: as §7
[25] = test system: Pancreatic islet; assay: Cytoprotective activity in human pancreatic islet cells assessed as inhibition of serum starvation-induced cell death at 100 nM after 24 hrs by MTT assay relative to control; format: functional; method in brief: as §7
[26] = test system: Pancreatic islet; assay: Cytoprotective activity in human pancreatic islet cells assessed as inhibition of IFN-gamma/TNFalpha/IL1beta-induced cell death at 100 nM after 24 hrs by MTT assay relative to control; format: functional; method in brief: as §7
[27] = test system: Pancreatic islet; assay: Cytoprotective activity in human pancreatic islet cells assessed as inhibition of IFN-gamma/TNFalpha/IL1beta-induced cell death at 10 nM after 24 hrs by MTT assay relative to control; format: functional; method in brief: as §7
[28] = test system: HIT-T15; assay: Cytoprotective activity in hamster HIT-T15 cells assessed as inhibition of IFN-gamma/TNFalpha/IL1beta-induced cell death at 10 to 100 nM after 24 hrs by MTT assay relative to control; format: functional, cell-based; conditions: Mesocricetus auratus; method in brief: as §3
[29] = test system: Pancreatic islet; assay: Cytoprotective activity in human pancreatic islet cells assessed as inhibition of IFN-gamma/TNFalpha/IL1beta-induced cell death at 100 nM after 72 hrs by MTT assay relative to control; format: functional; method in brief: as §6

| Compound | Activity [1] | Activity [3] | Activity [5] | Activity [6] | Activity [7] | inhibition [8] | Activity [9] | Activity [11] | Activity [12] [%] | Activity [13] | Activity [14] | Activity [15] | Activity [16] | Activity [17] | Activity [18] | Activity [20] | Activity [25] | Activity [26] | Activity [28] | other results |
| --- | --- | --- | --- | --- | --- | --- | --- | --- | --- | --- | --- | --- | --- | --- | --- | --- | --- | --- | --- | --- |
| CC(C)[C@H](NC(=O)[C@H](CCCNC(=N)N)NC(=O)[C@H](CCC(N)=O)NC(=O)[C@H](Cc1cnc[nH]1)NC(=O)[C@H](CCC(=O)O)NC(=O)[C@@H]1CCCN1C(=O)[C@@H](N)CO)C(=O)N[C@@H](CCC(N)=O)C(N)=O | Active | Active | Active | Active | Active | Active | Dose-dependent effect | Active | 71 | Active | Active | Active | Active | Active | Dose-dependent effect | Active |  |  |  | Activity [2]: Active; Activity [4]: Active; Activity [10]: 89%; Activity [19]: Active |
| CC(C)C[C@H](NC(=O)[C@H](CCCCN)NC(=O)[C@H](C)NC(=O)[C@@H]1CCCN1C(=O)[C@@H]1CCCN1C(=O)[C@H](CCCCN)NC(=O)[C@H](CCCCN)NC(=O)[C@H](CO)NC(=O)[C@H](CCC(=O)O)NC(=O)[C@H](CCCCN)NC(=O)[C@H](CCCNC(=N)N)NC(=O)[C@H](CCC(N)=O)NC(=O)[C@H](CCC(N)=O)NC(=O)[C@@H](NC(=O)[C@H](CCCNC(=N)N)NC(=O)[C@H](CCC(N)=O)NC(=O)[C@H](Cc1cnc[nH]1)NC(=O)[C@H](CCC(=O)O)NC(=O)[C@@H]1CCCN1C(=O)[C@H](CO)NC(=O)[C@H](CC(C)C)NC(=O)[C@H](Cc1ccccc1)NC(=O)[C@H](CO)NC(=O)[C@H](CO)NC(=O)CN)C(C)C)C(=O)N[C@@H](CCC(N)=O)C(=O)N1CCC[C@H]1C(=O)N[C@@H](CCCNC(=N)N)C(=O)O | Active |  | Active | Active | Active |  | Dose-dependent effect | Active | 72 | Active | Active | Active | Active | Active | Dose-dependent effect | Active | Active | Active |  | Activity [21]: Active; Activity [22]: Active; Activity [23]: inactive; Activity [24]: Active; Activity [27]: Active |
| CC(C)[C@H](NC(=O)[C@H](CCCNC(=N)N)NC(=O)[C@H](CCC(N)=O)NC(=O)[C@@H](N)Cc1cnc[nH]1)C(N)=O (H-HQRV-NH2) |  |  |  |  |  |  |  |  |  |  |  |  |  |  |  |  |  |  | Active |  |
| CC(C)[C@@H]1NC(=O)[C@H](CCCNC(=N)N)NC(=O)[C@H](CCC(N)=O)NC(=O)[C@H](Cc2cnc[nH]2)NC(=O)[C@H](CCC(=O)O)NC(=O)[C@@H]2CCCN2C(=O)[C@H](CO)NC(=O)[C@H](CCC(N)=O)NC1=O (cyclo(EHQRVQSP)) | Active | Active |  |  |  | Active | Dose-dependent effect |  |  |  |  |  |  |  | Dose-dependent effect |  |  |  |  |  |
| H-EHQRV-NH2 |  |  |  |  | Active |  |  |  |  | inactive |  | inactive |  |  |  |  |  |  | Active |  |
| H-QQVRQHEPSLFSSG-OH |  |  |  | inactive | inactive |  |  |  |  | inactive |  | inactive |  |  |  |  | inactive | inactive |  | Activity [29]: inactive |

— ChEMBL document CHEMBL2029233, “Des-acyl ghrelin fragments and analogues promote survival of pancreatic β-cells and human pancreatic islets and prevent diabetes in streptozotocin-treated rats” (2012)
